Values after ≈ are worked out from the molar mass of the structure shown. Active and inactive are the calls of the source. The rule behind the calls is not given here.
Legend:
[1] = system: Mycolicibacterium smegmatis; assay: Antibacterial activity against Mycobacterium smegmatis MC2 155 under hypoxic condition after 96 hrs by MTT assay; assay type: functional; conditions: str. MC2 155, 96 h
How it was run: (§1)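 MTT microdilution. Mid-log bacilli in 7H9 with 10% OADC, 0.5% glycerol, 0.05% Tween 80, seeded at 1 × 10⁴ CFU/0.1 mL (M. smegmatis) or 1 × 10⁵ CFU/0.1 mL (BCG, M. tuberculosis), then serially diluted sample added. Aerobic incubation at 37 °C; hypoxic incubation at 37 °C under N2 with 0.2% O2. MTT (0.5 mg/mL, 50 µL) added for 12 h more, OD560 read to give MIC.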

[2] = system: Mycolicibacterium smegmatis; assay: Antibacterial activity against Mycobacterium smegmatis MC2 155 assessed as induction of morphological changes at 1 ug/ml after 48 hrs by phase contrast/scanning electron microscopic analysis; assay type: functional, organism-based; conditions: str. MC2 155
[3] = system: Mycolicibacterium smegmatis; assay: Antibacterial activity against Mycobacterium smegmatis ICHO1035 harboring pMV206 with cloned 696695 to 700844 bp of Mycobacterium bovis BCG genome at 2 ug/ml by agar plate method; assay type: functional, organism-based
[4] = system: Mycobacterium tuberculosis; assay: Antibacterial activity against Mycobacterium tuberculosis T1538 under aerobic condition after 7 days by MTT assay; assay type: functional; conditions: T1538, 168 h; how it was run: as §1
[5] = system: Mycobacterium tuberculosis; assay: Antibacterial activity against Mycobacterium tuberculosis H37Rv under aerobic condition after 7 days by MTT assay; assay type: functional; conditions: 168 h; how it was run: as §1
[6] = system: Mycolicibacterium smegmatis; assay: Antibacterial activity against Mycobacterium smegmatis ICHO2012 harboring pYUB415 with cloned 686465 to 716464 bp of Mycobacterium bovis BCG genome at 4 ug/ml by agar plate method; assay type: functional, organism-based
[7] = system: Mycolicibacterium smegmatis; assay: Antibacterial activity against Mycobacterium smegmatis ICHO1036 harboring pMV206 with cloned 700476 to 702854 bp of Mycobacterium bovis BCG genome at 2 ug/ml by agar plate method; assay type: functional, organism-based
[8] = system: Mycolicibacterium smegmatis; assay: Antibacterial activity against Mycobacterium smegmatis ICHO1036 harboring pMV206 with cloned 700476 to 702854 bp of Mycobacterium bovis BCG genome at 4 ug/ml by agar plate method; assay type: functional, organism-based
[9] = system: Mycolicibacterium smegmatis; assay: Antibacterial activity against Mycobacterium smegmatis MC2 155 under aerobic condition after 36 hrs by MTT assay; assay type: functional; conditions: str. MC2 155, 36 h; how it was run: as §1
[10] = system: Mycolicibacterium smegmatis; assay: Antibacterial activity against Mycobacterium smegmatis ICHO2012 harboring pYUB415 with cloned 686465 to 716464 bp of Mycobacterium bovis BCG genome at 2 ug/ml by agar plate method; assay type: functional, organism-based
[11] = system: Mycolicibacterium smegmatis; assay: Antibacterial activity against Mycobacterium smegmatis ICHO1034 harboring pMV206 with cloned 685769 to 689308 bp of Mycobacterium bovis BCG genome at 4 ug/ml by agar plate method; assay type: functional, organism-based
[12] = system: Mycobacterium tuberculosis; assay: Antibacterial activity against Mycobacterium tuberculosis T1413 under aerobic condition after 7 days by MTT assay; assay type: functional; conditions: T1413, 168 h; how it was run: as §1
[13] = system: Mycolicibacterium smegmatis; assay: Antibacterial activity against Mycobacterium smegmatis ICHO1037 harboring pMV261 with cloned 4109204 to 4110235 bp of Mycobacterium bovis BCG genome at 2 ug/ml by agar plate method; assay type: functional, organism-based
[14] = Inhibition of nybomycin probe (2) binding to pMV206 DNA (unknown origin) with cloned 700476 to 702854 bp of Mycobacterium bovis BCG genome overexpressed in Mycobacterium smegmatis ICHO1036 at 60 uM after 1 hr by agarose gel electrophoresis
[15] = system: Mycolicibacterium smegmatis; assay: Antibacterial activity against Mycobacterium smegmatis ICHO1038 harboring pMV261 with cloned 4126836 to 4129396 bp of Mycobacterium bovis BCG genome at 4 ug/ml by agar plate method; assay type: functional, organism-based
[16] = system: Mycolicibacterium smegmatis; assay: Antibacterial activity against Mycobacterium smegmatis ICHO1034 harboring pMV206 with cloned 685769 to 689308 bp of Mycobacterium bovis BCG genome at 2 ug/ml by agar plate method; assay type: functional, organism-based
[17] = system: Mycolicibacterium smegmatis; assay: Antibacterial activity against Mycobacterium smegmatis ICHO1037 harboring pMV261 with cloned 4109204 to 4110235 bp of Mycobacterium bovis BCG genome at 4 ug/ml by agar plate method; assay type: functional, organism-based
[18] = system: Mycolicibacterium smegmatis; assay: Antibacterial activity against Mycobacterium smegmatis ICHO1035 harboring pMV206 with cloned 696695 to 700844 bp of Mycobacterium bovis BCG genome at 4 ug/ml by agar plate method; assay type: functional, organism-based
[19] = Binding affinity to pMV206 DNA (unknown origin) at 260 pmol after 1 hr by agarose gel electrophoresis
[20] = Binding affinity to pMV206 DNA (unknown origin) with cloned 700476 to 702854 bp of Mycobacterium bovis BCG genome overexpressed in Mycobacterium smegmatis ICHO1036 at 260 pmol after 1 hr by agarose gel electrophoresis
[21] = Binding affinity to pMV206 DNA (unknown origin) with cloned 696695 to 700844 bp of Mycobacterium bovis BCG genome overexpressed in Mycobacterium smegmatis ICHO1035 at 260 pmol after 1 hr by agarose gel electrophoresis

With `Cc1cc(=O)n2c3c(c4c(cc13)c(CO)cc(=O)n4C)OC2` as the compound, how does the MIC [1] read?
Its MIC is 1 µg/mL (≈ 3.35 µM).

And the Activity [2]?
The Activity was “Active”.

And the Activity [3]?
Its Activity is “Active”.

And the MIC [4]?
Its MIC is 5.2 µg/mL (≈ 17.4 µM).

What about the MIC [5] of the same compound?
Its MIC is 4.2 µg/mL (≈ 14.1 µM).

And the Activity [6]?
Its Activity is “inactive”.

What about the Activity [7] of the same compound?
The Activity was “inactive”.

And the Activity [8]?
Its Activity is “Active”.

What about the MIC [9] of the same compound?
Its MIC is 1 µg/mL (≈ 3.35 µM).

And the Activity [10]?
The Activity was “inactive”.

And the Activity [11]?
The Activity was “Active”.

And the MIC [12]?
The MIC was 6.3 µg/mL (≈ 21.1 µM).

What about the Activity [13] of the same compound?
Its Activity is “Active”.

What about the inhibition [14] of the same compound?
The inhibition was “Active”.

And the Activity [15]?
Its Activity is “Active”.

And the Activity [16]?
Its Activity is “inactive”.

What about the Activity [17] of the same compound?
Its Activity is “Active”.

And the Activity [18]?
Its Activity is “Active”.

What does the source list for `Cc1cc(=O)n2c3c(c4c(cc13)c(COC(=O)CCCc1cn(CCOCCOCCOCCOCCOCCOCCOCCOCCOCCOCCNC(=O)CCCC[C@@H]3SC[C@@H]5NC(=O)N[C@@H]53)nn1)cc(=O)n4C)OC2`?
MIC [1]: 6.25 µg/mL (≈ 5.46 µM); MIC [9]: 25 µg/mL (≈ 21.8 µM); Activity [19]: Active; Activity [20]: Active; Activity [21]: Active

For `NNC(=O)c1ccncc1` [ISONIAZID], which MIC [1] is on record?
Its MIC is 25 µg/mL (≈ 182 µM).

And the MIC [9]?
The MIC was 2.5 µg/mL (≈ 18.2 µM).

And the inhibition [14]?
Its inhibition is “inactive”.

Which results are given for `COC(=O)CCCc1cn(CCOCCOCCOCCOCCOCCOCCOCCOCCOCCOCCNC(=O)CCCC[C@@H]2SC[C@@H]3NC(=O)N[C@@H]32)nn1`?
MIC [1]: > 200 µg/mL; MIC [9]: > 200 µg/mL; Activity [20]: inactive
